B1: NELF-E aptamer (parent)
chain: CCCAACGACUGCCGAGCGAGAUUACGCUUGAGCGCCCCACUGAGGAUGCCCACGGGCGAUUGGGGCACGG

Variants of: B1
Assay: HiTS-RAP
Details: with NELF-E (Drosophila)
How it was run: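 Kd came from weighted Hill fits to the first binding curve, with intensities normalised to sequencing intensity and averaged per sequence, keeping only fits whose variance was below 1,000,000. That curve was imaged on an Illumina GAIIx flowcell, where sequenced aptamer DNA templates with a T7 promoter and ter site had been transcribed in situ by T7 RNA polymerase and halted by GST-Tus (30 minutes, 37°C). Before each image, clusters equilibrated for 30 minutes at room temperature with NELF-E-mOrange at 0.064 to 1000 nM in HEPES binding buffer.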

Variant | Kd
CCCAACGACUGCCUAGCGAGAUUACGCUUGAGCGCCCCACUGAGGAUGCCCACAGGCGAUUGGGGCACGG [G14U G54A] | 12.6 nM
CCCAACGACUGCCUAGCGAGGUUACGCUUGAGCGCCCCACUGAGGAUGCCCACGGGCGAUUGGGGCACGG [G14U A21G] | 6.69 nM
CCCAACGACUGCCUAGCGAGUUUACGCUUGAGCGCCCCACUGAGGAUGCCCACGGGCGAUUGGGGCACGG [G14U A21U] | 6.73 nM
CCCAACGACUGCCUAGCAAGAUUACGCUUGAGCGCCCCACUGAGGAUGCCCACGGGCGAUUGGGGCACGG [G14U G18A] | 6.29 nM
CCCAACGACUGCCUAGCUAGAUUACGCUUGAGCGCCCCACUGAGGAUGCCCACGGGCGAUUGGGGCACGG [G14U G18U] | 7.17 nM
CCCAACGACUGCCUAGCGAGAUUGCGCUUGAGCGCCCCACUGAGGAUGCCCACGGGCGAUUGGGGCACGG [G14U A24G] | 6.51 nM
CCCAACGACUGCCUAACGAGAUUACGCUUGAGCGCCCCACUGAGGAUGCCCACGGGCGAUUGGGGCACGG [G14U G16A] | 6.74 nM
CCCAACGACUGCCUAUCGAGAUUACGCUUGAGCGCCCCACUGAGGAUGCCCACGGGCGAUUGGGGCACGG [G14U G16U] | 7.62 nM
CCCAACGACUGCCUAGCGAAAUUACGCUUGAGCGCCCCACUGAGGAUGCCCACGGGCGAUUGGGGCACGG [G14U G20A] | 6.93 nM
CCCAACGACUGCCUAGCGAUAUUACGCUUGAGCGCCCCACUGAGGAUGCCCACGGGCGAUUGGGGCACGG [G14U G20U] | 6.93 nM
CCCAACGACUGCCUAGCGAGAUUACGCUUGAGCGCCCCGCUGAGGAUGCCCACGGGCGAUUGGGGCACGG [G14U A39G] | 9.72 nM
CCCAACGACUGCCUAGCGAGAUUACGCUUGAGCGCCCCUCUGAGGAUGCCCACGGGCGAUUGGGGCACGG [G14U A39U] | 32.5 nM
CCCAACGACUGCCUAGCGAGAUUACGCUUGAGCGCCCCACUGAGGGUGCCCACGGGCGAUUGGGGCACGG [G14U A46G] | 57.2 nM
CCCAACGACUGCCUAGCGAGAUUACGCUUGAGUGCCCCACUGAGGAUGCCCACGGGCGAUUGGGGCACGG [G14U C33U] | 5.15 nM
CCCAACGACUGCCUAGCGGGAUUACGCUUGAGCGCCCCACUGAGGAUGCCCACGGGCGAUUGGGGCACGG [G14U A19G] | 6.25 nM
CCCAACGACUGCCUAGCGUGAUUACGCUUGAGCGCCCCACUGAGGAUGCCCACGGGCGAUUGGGGCACGG [G14U A19U] | 7.38 nM
CCCAACGACUGCCUAGCGAGAUUACGCUUGAGCGCCCCACUGAGGAUACCCACGGGCGAUUGGGGCACGG [G14U G48A] | 13.2 nM
CCCAACGACUGCCUAGCGAGAUUACGCUUGAGCGUCCCACUGAGGAUGCCCACGGGCGAUUGGGGCACGG [G14U C35U] | 10.1 nM
CCCAACGACUGCCUAGCGAGAUUACGCUUGAGCGCCUCACUGAGGAUGCCCACGGGCGAUUGGGGCACGG [G14U C37U] | 21.2 nM
CCCAACGACUGCCUAGCGAGAUUACGCUUGAGCGCCCCACUGUGGAUGCCCACGGGCGAUUGGGGCACGG [G14U A43U] | 84.4 nM

Variant | Kd
CCCAACGACUGCCUAGCGAGAUUACGCUUGAGCGCCCCACUGGGGAUGCCCACGGGCGAUUGGGGCACGG [G14U A43G] | 116 nM
CCCAACGACUGCCUAGCGAGAUUACGCUUGAGCACCCCACUGAGGAUGCCCACGGGCGAUUGGGGCACGG [G14U G34A] | 6.18 nM
CCCAACGACUGCCUAGCGAGAUUACGCUUGAGCUCCCCACUGAGGAUGCCCACGGGCGAUUGGGGCACGG [G14U G34U] | 5.16 nM
CCCAACGACUGCCUUGCGAGAUUACGCUUGAGCGCCCCACUGAGGAUGCCCACGGGCGAUUGGGGCACGG [G14U A15U] | 6.94 nM
CCCAACGACUGCCUAGGGAGAUUACGCUUGAGCGCCCCACUGAGGAUGCCCACGGGCGAUUGGGGCACGG [G14U C17G] | 6.27 nM
CCCAACGACUGCCUAGUGAGAUUACGCUUGAGCGCCCCACUGAGGAUGCCCACGGGCGAUUGGGGCACGG [G14U C17U] | 6.1 nM
CCCAACGACUGCCUAGCGAGAUUACGCUUGAGCGCCCCACUGAGGAUGCCCACGGGUGAUUGGGGCACGG [G14U C57U] | 5.72 nM
CCCAACGACUGCCUAGCGAGAUUACGCUUGAGCGCUCCACUGAGGAUGCCCACGGGCGAUUGGGGCACGG [G14U C36U] | 8.6 nM
CCCAACGACUGCCUAGCGAGAUUACGCUUGAGCGCCCCACUGAGGAUGCCCUCGGGCGAUUGGGGCACGG [G14U A52U] | 15.8 nM
CCCAACGACUGCCUAGCGAGAUUAUGCUUGAGCGCCCCACUGAGGAUGCCCACGGGCGAUUGGGGCACGG [G14U C25U] | 7.71 nM
CCCAACGACUGCCUAGCGAGAUUAGGCUUGAGCGCCCCACUGAGGAUGCCCACGGGCGAUUGGGGCACGG [G14U C25G] | 8.18 nM
CCCAACGACUGCCUAGCGAGAUUACGCUUGAGCGCCCCAUUGAGGAUGCCCACGGGCGAUUGGGGCACGG [G14U C40U] | 53.4 nM
CCCAACGACUGCCUAGCGAGAUUACGCUUGAGCGCCCCAGUGAGGAUGCCCACGGGCGAUUGGGGCACGG [G14U C40G] | 9.9 nM
CCCAACGACUGCCUAGCGAGAUUACGCUUGAGCGCCCCACUGAGGAUGCCCACGGGCGAUUGGGGCUCGG [G14U A67U] | 6.23 nM
CCCAACGACUGCCUAGCGAGAUUACGCUUGAGCGCCCCACUGAGGAUGCCCACGGGCGAUUGGGGCGCGG [G14U A67G] | 6.8 nM
CCCAACGACUGCCUAGCGAGAUUACGCUUGAGCGCCCUACUGAGGAUGCCCACGGGCGAUUGGGGCACGG [G14U C38U] | 9.69 nM
CCCAACGACUGCCUAGCGAGAUUACUCUUGAGCGCCCCACUGAGGAUGCCCACGGGCGAUUGGGGCACGG [G14U G26U] | 6.16 nM
CCCAACGACUGCCUAGCGAGAUUACACUUGAGCGCCCCACUGAGGAUGCCCACGGGCGAUUGGGGCACGG [G14U G26A] | 5.3 nM
CCCAACGACUGCCUAGCGAGAUUACGCUUGGGCGCCCCACUGAGGAUGCCCACGGGCGAUUGGGGCACGG [G14U A31G] | 7.27 nM

Reference: the RNAGym collection of RNA variant scans (doi:10.1038/nmeth.2970)
